Experimental data as given in ChEMBL document CHEMBL4627348, “Synthesis of (1,3,4-thiadiazol-2-yl)-acrylamide derivatives as potential antitumor agents against acute leukemia cells” (Bioorg Med Chem Lett, 2020).

Key:
Format in all cases: functional
RS4-11 [1] = experiment: Induction of apoptosis in human RS4:11 cells assessed as necrotic cells at 0.5 uM after 48 hrs by Annexin-V and 7-AAD staining based flow cytometric analysis (reference value: 0.67%)
HL-60 = experiment: Antiproliferative activity against human HL60 cells assessed as growth inhibition at 1 uM after 48 hrs by CCK-8 assay relative to control; details: HL-60, 48 h, read-out: GI
Outline: (§1)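 Positive-control reference compound run at 1 μM alongside the 20 μM screen. CCK-8 viability after 48 h exposure, inhibition ratio relative to control.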

RS4-11 [2] = experiment: Induction of apoptosis in human RS4:11 cells assessed as viable cells at 0.5 uM after 48 hrs by Annexin-V and 7-AAD staining based flow cytometric analysis (reference value: 94.06%); details: RS4-11, 48 h, read-out: Activity
RS4-11 [3] = experiment: Antiproliferative activity against human RS4:11 cells assessed as growth inhibition at 1 uM after 48 hrs by CCK-8 assay relative to control; details: RS4-11, 48 h, read-out: GI; outline: as §1
RS4-11 [4] = experiment: Induction of apoptosis in human RS4:11 cells assessed as early apoptotic cells at 0.5 uM after 48 hrs by Annexin-V and 7-AAD staining based flow cytometric analysis (reference value: 2.56%)
RS4-11 [5] = experiment: Induction of apoptosis in human RS4:11 cells assessed as late apoptotic cells at 0.5 uM after 48 hrs by Annexin-V and 7-AAD staining based flow cytometric analysis (reference value: 2.71%)

## CC1(C)CCC(CN2CCN(c3ccc(C(=O)NS(=O)(=O)c4ccc(NCC5CCOCC5)c([N+](=O)[O-])c4)c(Oc4cnc5[nH]ccc5c4)c3)CC2)=C(c2ccc(Cl)cc2)C1 [VENETOCLAX]
RS4-11 [1]
  Activity: 2.11%
HL-60
  inhibition of growth at 1 µM: 98%
RS4-11 [2]
  viability at 0.5 µM: 2.71%
RS4-11 [3]
  inhibition of growth at 1 µM: 95%
RS4-11 [4]
  Activity: 11.91%
RS4-11 [5]
  Activity: 83.27%
